Reference: ChEMBL document CHEMBL1139543, “Antineoplastic agents. 445. Synthesis and evaluation of structural modifications of (Z)- and (E)-combretastatin A-41” (J Med Chem, 2005)
≈ marks a conversion by molar mass, not a printed value.

Tests used:
[1] = test system: SK-N-SH; test: Growth inhibition against human neuroblastoma cell line (SK-N-SH); assay type: functional
[2] = test system: SW-1736; test: Growth inhibition against human thyroid cell line( SW 1736); assay type: functional
[3] = test system: NCI-H460; test: Growth inhibition against human lung-NSC NCI-H460 cell line; assay type: functional
[4] = test system: P388; test: Effective dose against murine P388 leukemia cell line; assay type: functional; conditions: Mus musculus, read-out: ED50 (the source's name)
[5] = test system: FaDu; test: Growth inhibition against human pharynx FADU cell line; assay type: functional
[6] = test system: DU-145; test: Growth inhibition against human prostate cell line (DU-145); assay type: functional
[7] = test system: BXPC-3; test: Growth inhibition against human pancreas carcinoma cell line (BxPC-3); assay type: functional
[8] = molecular target: Tubulin beta-1 chain (Homo sapiens, UniProt Q9H4B7); test: Inhibition of tubulin polymerization upon incubation for 20 min at 30 degree C
How it was run: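 Purified tubulin at 10 µM (1.0 mg/mL) in 0.8 M monosodium glutamate, pH 6.6, with 4% (v/v) DMSO and varying compound concentrations. Preincubated 15 min at 37 °C, chilled on ice, then GTP (0.4 mM) added. Warmed from 0 °C to 30 °C, and assembly followed 20 min by turbidity at 350 nm. IC50 interpolated; at least two determinations; SD reported.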

[9] = test system: Neisseria gonorrhoeae; test: Minimum inhibitory concentration against Neisseria gonorrhoeae was determined in the disk diffusion assay; value ranges from 50-100 ug/disk; assay type: functional
[10] = test system: Neisseria gonorrhoeae; test: Minimum inhibitory concentration against Neisseria gonorrhoeae was determined in the disk diffusion assay; value ranges from 12.5-25 ug/disk; assay type: functional
[11] = test system: Enterococcus faecalis; test: Minimum inhibitory concentration against Enterococcus faecalis was determined in the disk diffusion assay value ranges from 50-100 ug/disk; assay type: functional
[12] = test system: Micrococcus luteus; test: Minimum inhibitory concentration against Micrococcus luteus was determined in the disk diffusion assay; assay type: functional
[13] = test system: Staphylococcus aureus; test: Minimum inhibitory concentration against Staphylococcus aureus was determined in the disk diffusion assay; value ranges from 25-50 ug/disk; assay type: functional
[14] = test system: Micrococcus luteus; test: Minimum inhibitory concentration against Micrococcus luteus was determined in the disk diffusion assay; value ranges from 12.5-25 ug/disk; assay type: functional
[15] = test system: Staphylococcus aureus; test: Minimum inhibitory concentration against Staphylococcus aureus was determined in the disk diffusion assay; value ranges from 50-100 ug/disk; assay type: functional

Chain of Tubulin beta-1 chain (Q9H4B7 whole entry): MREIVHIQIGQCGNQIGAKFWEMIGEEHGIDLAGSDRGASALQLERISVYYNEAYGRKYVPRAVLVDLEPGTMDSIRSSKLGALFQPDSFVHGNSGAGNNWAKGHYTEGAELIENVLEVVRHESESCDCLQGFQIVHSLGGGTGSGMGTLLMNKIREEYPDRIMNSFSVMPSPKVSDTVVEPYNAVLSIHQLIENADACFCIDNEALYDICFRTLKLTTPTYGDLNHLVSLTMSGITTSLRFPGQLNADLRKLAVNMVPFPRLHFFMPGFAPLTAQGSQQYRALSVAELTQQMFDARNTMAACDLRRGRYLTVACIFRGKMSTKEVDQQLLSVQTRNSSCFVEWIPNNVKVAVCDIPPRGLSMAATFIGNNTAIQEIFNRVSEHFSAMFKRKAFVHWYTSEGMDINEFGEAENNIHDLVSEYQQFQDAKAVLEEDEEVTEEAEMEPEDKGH

SMILES	GI50 [1] [µg/mL]	GI50 [2] [µg/mL]	GI50 [3] [µg/mL]	EC50 [4] [µg/mL]	GI50 [5] [µg/mL]	GI50 [6] [µg/mL]	GI50 [7] [µg/mL]	IC50 [8] [µM]	MIC [9] [ug/disk]	MIC [10] [ug/disk]	MIC [11] [ug/disk]	MIC [12] [ug/disk]	MIC [13] [ug/disk]	MIC [14] [ug/disk]	MIC [15] [ug/disk]
COc1ccc(/C=C\c2cc(OC)c(OC)c(OC)c2)cc1N	0.00023 (≈ 0.000729 µM)	0.0008 (≈ 0.00254 µM)	0.00033 (≈ 0.00105 µM)	> 0.01	0.00053 (≈ 0.00168 µM)	0.00033 (≈ 0.00105 µM)	0.00043 (≈ 0.00136 µM)	–	–	–	–	–	–	–	–
COc1ccc(/C=C\c2cc(OC)c(OC)c(OC)c2)cc1OCCO	0.028 (≈ 0.0777 µM)	0.28 (≈ 0.777 µM)	0.14 (≈ 0.388 µM)	0.195 (≈ 0.541 µM)	0.069 (≈ 0.191 µM)	0.32 (≈ 0.888 µM)	0.045 (≈ 0.125 µM)	2.8	100	–	–	–	–	–	–
COc1ccc(/C=C\c2cc(OC)c(O)c(OC)c2)cc1O	0.19 (≈ 0.628 µM)	3.4 (≈ 11.2 µM)	0.74 (≈ 2.45 µM)	0.25 (≈ 0.827 µM)	0.23 (≈ 0.761 µM)	0.17 (≈ 0.562 µM)	> 4	–	–	25	–	–	–	–	–
CCN(CC)CCOc1cc(/C=C\c2cc(OC)c(OC)c(OC)c2)ccc1OC.Cl	1.5	1.1	3.3	0.255	1.1	3.4	> 10	> 40	100	–	100	<6.25	50	–	–
COc1ccc(/C=C\c2cc(OC)c(OC)c(OC)c2)cc1OCCN(C)C.Cl	0.21	0.64	0.34	0.523	0.47	0.38	> 10	> 40	–	–	–	–	–	–	–
COc1ccc(/C=C\c2cc(OC)c(OC)c(OC)c2)cc1OCCN1CCN(C)CC1.Cl.Cl	2.8	> 10	3.4	1.6	2.9	4.1	> 10	> 40	–	–	–	–	–	–	–
COc1ccc(/C=C\c2cc(OC)c(OC)c(OC)c2)cc1OCCn1cccc1.Cl	0.0064	4.9	0.0033	0.0232	0.003	0.56	2.3	20	–	–	–	–	–	–	–
COc1ccc(/C=C\c2cc(OC)c(OC)c(OC)c2)cc1OCCN1CCOCC1.Cl	0.22	0.97	0.41	0.634	0.53	0.4	2.9	> 40	100	–	–	–	–	–	–
COc1ccc(/C=C\c2cc(OC)c(OC)c(OC)c2)cc1OCCN1CCCCC1.Cl	1.6	5.1	3.3	0.348	4.2	3.4	> 10	> 40	–	–	–	–	–	–	–
COc1ccc(/C=C\c2cc(OC)c(OC)c(OC)c2)cc1OCCn1ccnc1.Cl	0.31	1.5	0.56	19	0.67	1.5	0.82	7.6	100	–	–	–	–	25	–
COc1ccc(/C=C\c2cc(OC)c(OC)c(OC)c2)cc1OCCN1CCCC1.Cl	0.22	0.6	0.34	0.421	0.49	0.35	2	> 40	–	–	–	–	–	25	100
COc1ccc(/C=C\c2cc(OC)c(OC)c(OC)c2)cc1O [COMBRETASTATIN A4]	0.00026 (≈ 0.000822 µM)	0.00026 (≈ 0.000822 µM)	0.00056 (≈ 0.00177 µM)	0.0026 (≈ 0.00822 µM)	0.00065 (≈ 0.00205 µM)	0.00076 (≈ 0.0024 µM)	> 0.1	–	–	–	–	–	–	–	–
COc1ccc(/C=C\c2cc(OC)c(OC)c(OC)c2)cc1OP(=O)([O-])[O-].[Na+].[Na+] [FOSBRETABULIN DISODIUM]	0.00025	0.00061	0.00035	0.0029	0.00045	0.00072	0.23	–	–	–	–	–	–	–	–
